≈ marks a conversion by molar mass, not a printed value.

Holding throughout (type): functional
Assay [1] relates to Eimeria tenella. The assay is described as follows: In vivo anti-coccidial activity expressed as number of the chicks cleared of Eimeria tenella lesions out of a group of five, at 50 ppm in the diet. In outline: (§1)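 Week-old chicks, given compound in the diet. E. tenella (Weybridge strain) infection given together with E. acervulina (Ongar strain).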
In assay [2] the test system is Eimeria tenella. Briefly: In vivo anti-coccidial activity expressed as number of the chicks cleared of Eimeria tenella lesions out of a group of five, at 200 ppm in the diet. In outline:
as §1

The subject of assay [3] is Eimeria tenella. Briefly: In vivo anti-coccidial activity expressed as number of the chicks cleared of Eimeria tenella lesions out of a group of five, at 25 ppm in the diet. In short, it runs like this: as §1
In assay [4] the test system is Eimeria tenella. The assay is described as follows: In vitro inhibitory activity against Eimeria tenella in embryonic chick liver cells. In short, it runs like this: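 E. tenella, Weybridge strain, grown in vitro in embryonic chick liver cells.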
Assay [5] concerns Eimeria tenella. The assay is described as follows: In vivo anti-coccidial activity expressed as number of the chicks cleared of Eimeria tenella lesions out of a group of five, at 400 ppm in the diet. In short, it runs like this: as §1
Assay [6] concerns Eimeria tenella. The assay is described as follows: In vivo anti-coccidial activity expressed as number of the chicks cleared of Eimeria tenella lesions out of a group of five, at 100 ppm in the diet. In short, it runs like this:
as §1

The test system of assay [7] is Eimeria tenella. Briefly: In vivo anti-coccidial activity expressed as number of the chicks cleared of Eimeria tenella lesions out of a group of five, at 300 ppm in the diet. In short, it runs like this: as §1
The subject of assay [8] is Eimeria tenella. Briefly: In vivo anti-coccidial activity expressed as number of the chicks cleared of Eimeria tenella lesions out of a group of five, at 200 ppm in the diet;one chick out of 5 died and contained lesions due to the parasite.
The subject of assay [9] is Eimeria tenella. Briefly: In vivo anti-coccidial activity expressed as number of the chicks cleared of Eimeria tenella lesions out of a group of five, at 25 ppm in the diet;At 12.5 ppm, no chicks were cleared. In outline: as §1
Assay [10] has as its system Eimeria tenella. Briefly: In vivo anti-coccidial activity expressed as number of the chicks cleared of Eimeria tenella lesions out of a group of five, at 12.5 ppm in the diet. In short, it runs like this: as §1
Assay [11] has as its system Eimeria tenella. The assay is described as follows: In vivo anti-coccidial activity expressed as number of the chicks cleared of Eimeria tenella lesions out of a group of five, at 25 ppm in the diet;At 12.5 p.p.m. no chicks were cleared. In short, it runs like this: as §1
Assay [12] concerns Eimeria tenella. Briefly: In vivo anti-coccidial activity expressed as number of the chicks cleared of Eimeria tenella lesions out of a group of five, at 200 ppm in the diet;one chick out of a group of 5 died and contained lesions due to the parasite.

On to `CC(=O)OC[C@H]1O[C@@H](n2ncc3c(SC/C=C/c4ccccc4)ncnc32)[C@H](OC(C)=O)[C@@H]1OC(C)=O`, for which the Activity in the assay on Eimeria tenella [1] was 5; with Eimeria tenella [2], 5; in the assay on Eimeria tenella [3], 1. The molecule further displayed an MIC against Eimeria tenella [4] of 1.25 µg/mL (≈ 2.37 µM).

`OC[C@H]1OC(n2ncc3c(SC/C=C/c4ccc(Cl)c(Cl)c4)ncnc32)[C@H](O)[C@@H]1O` (stereo partly drawn) returned an Activity in the assay on Eimeria tenella [2] of 2. In the assay with Eimeria tenella [4], this molecule returned an MIC of 0.31 µg/mL (≈ 0.66 µM).

In the case of `OC[C@H]1OC(n2ncc3c(SC/C=C/c4cccc(O)c4)ncnc32)[C@H](O)[C@@H]1O` (stereo partly drawn), the Activity in the assay with Eimeria tenella [5] was 0. For the same molecule, the minimal inhibitory concentration (MIC) in the assay on Eimeria tenella [4] is 20 µg/mL (≈ 48 µM).

For `C/C=C/CSc1ncnc2c1cnn2C1O[C@H](CO)[C@@H](O)[C@H]1O` (stereo partly drawn), the Activity was 0 in the assay on Eimeria tenella [1], 5 in the assay with Eimeria tenella [2], 4 in the assay with Eimeria tenella [6] and 0 with Eimeria tenella [3]. For the same molecule, the MIC against Eimeria tenella [4] worked out at 0.019 µg/mL (≈ 0.0561 µM).

For the molecule `OC[C@H]1OC(n2ncc3c(S)ncnc32)[C@H](O)[C@@H]1O` (stereo partly drawn), the Activity in the assay on Eimeria tenella [2] amounted to 2. The molecule further came in with a minimal inhibitory concentration (MIC) with Eimeria tenella [4] of 0.31 µg/mL (≈ 1.09 µM).

Turning to `COc1ccccc1/C=C/CSc1ncnc2c1cnn2C1O[C@H](CO)[C@@H](O)[C@H]1O` (stereo partly drawn), the Activity in the assay with Eimeria tenella [7] turned out to be 1. This molecule also had an MIC with Eimeria tenella [4] of 1.25 µg/mL (≈ 2.9 µM).

In the assay with Eimeria tenella [8], `OC[C@H]1OC(n2ncc3c(SC/C=C/c4cccc(C(F)(F)F)c4)ncnc32)[C@H](O)[C@@H]1O` (stereo partly drawn) showed an Activity of 1. The minimal inhibitory concentration (MIC) in the assay with Eimeria tenella [4] came to 5 µg/mL (≈ 10.7 µM).

As to `COc1cc(/C=C/CSc2ncnc3c2cnn3C2O[C@H](CO)[C@@H](O)[C@H]2O)cc(OC)c1OC` (stereo partly drawn), the Activity in the assay with Eimeria tenella [5] is recorded as 5; with Eimeria tenella [2] it was 5; in the assay on Eimeria tenella [6], 2. In the assay with Eimeria tenella [4], this molecule yielded an MIC of 0.31 µg/mL (≈ 0.632 µM).

`C=CCSc1ncnc2c1cnn2C1O[C@H](CO)[C@@H](O)[C@H]1O` (stereo partly drawn): the Activity with Eimeria tenella [1] was determined as 2; in the assay with Eimeria tenella [2], 5; in the assay on Eimeria tenella [6], 5; in the assay on Eimeria tenella [3] it was 1. In the assay with Eimeria tenella [4], this molecule came in with a minimum inhibitory concentration (MIC) of 0.019 µg/mL (≈ 0.0586 µM).

`OC[C@H]1OC(n2ncc3c(SC/C=C/C=C/c4ccccc4)ncnc32)[C@H](O)[C@@H]1O` (stereo partly drawn): the Activity is on record as 5 with Eimeria tenella [1], 5 with Eimeria tenella [2] and 1 in the assay on Eimeria tenella [3]. Also, in the assay with Eimeria tenella [4], the MIC was 0.019 µg/mL (≈ 0.0445 µM).

As to `OC[C@H]1OC(n2ncc3c(SC/C=C\c4ccccc4)ncnc32)[C@H](O)[C@@H]1O` (stereo partly drawn), the Activity in the assay on Eimeria tenella [1], with Eimeria tenella [9] and in the assay with Eimeria tenella [6] was 0 in each case. For the same molecule, in the assay with Eimeria tenella [4], the MIC is > 20 µg/mL.

In the case of `O=P(O)(O)OC[C@H]1OC(n2ncc3c(SC/C=C/c4ccccc4)ncnc32)[C@H](O)[C@@H]1O` (stereo partly drawn), the Activity in the assay with Eimeria tenella [1] worked out at 5; in the assay with Eimeria tenella [2] it was 5; in the assay with Eimeria tenella [6], 5; in the assay on Eimeria tenella [10], 0; in the assay on Eimeria tenella [3] it was 5. The MIC in the assay on Eimeria tenella [4] was determined as 0.012 µg/mL (≈ 0.025 µM).

Consider `COc1ccc(/C=C/CSc2ncnc3c2cnn3C2O[C@H](CO)[C@@H](O)[C@H]2O)cc1` (stereo partly drawn), for which the Activity in the assay on Eimeria tenella [7] is 2. Besides, in the assay on Eimeria tenella [4], the minimum inhibitory concentration (MIC) worked out at 1.25 µg/mL (≈ 2.9 µM).

`OC[C@H]1OC(n2ncc3c(SCC#Cc4ccccc4)ncnc32)[C@H](O)[C@@H]1O` (stereo partly drawn): the Activity came to 0 in the assay with Eimeria tenella [1], 5 with Eimeria tenella [2], 2 in the assay on Eimeria tenella [6] and 1 with Eimeria tenella [3]. Moreover, the MIC against Eimeria tenella [4] turned out to be 0.019 µg/mL (≈ 0.0477 µM).

For `OC[C@H]1OC(n2ncc3c(SC/C=C/c4ccc(Cl)cc4)ncnc32)[C@H](O)[C@@H]1O` (stereo partly drawn), the Activity in the assay with Eimeria tenella [1] is recorded as 0; in the assay with Eimeria tenella [2], 5; with Eimeria tenella [6], 5; in the assay on Eimeria tenella [3] it was 0. The molecule further displayed a minimal inhibitory concentration (MIC) against Eimeria tenella [4] of 0.31 µg/mL (≈ 0.713 µM).

`OC[C@H]1OC(n2ncc3c(SC/C=C/c4ccccc4)ncnc32)[C@H](O)[C@@H]1O` (stereo partly drawn): the Activity in the assay with Eimeria tenella [1], in the assay on Eimeria tenella [2], in the assay on Eimeria tenella [6] and with Eimeria tenella [11] was 5 each time. In the assay with Eimeria tenella [4], this molecule registered an MIC of 0.078 µg/mL (≈ 0.195 µM).

On to `OC[C@H]1OC(n2ncc3c(SC/C=C/c4cccc(Br)c4)ncnc32)[C@H](O)[C@@H]1O` (stereo partly drawn), for which the Activity turned out to be 4 in the assay with Eimeria tenella [1], 5 in the assay with Eimeria tenella [2], 5 in the assay on Eimeria tenella [6] and 1 with Eimeria tenella [3]. This molecule also yielded a minimal inhibitory concentration (MIC) with Eimeria tenella [4] of 5 µg/mL (≈ 10.4 µM).

Consider `Cc1ccc(/C=C/CSc2ncnc3c2cnn3C2O[C@H](CO)[C@@H](O)[C@H]2O)cc1` (stereo partly drawn), for which the Activity in the assay with Eimeria tenella [12] was 0. This molecule registered an MIC against Eimeria tenella [4] of 5 µg/mL (≈ 12.1 µM).

As to `OC[C@H]1OC(n2ncc3c(SC/C=C/c4ccc(OCc5ccccc5)cc4)ncnc32)[C@H](O)[C@@H]1O` (stereo partly drawn), the Activity is recorded as 0 in the assay on Eimeria tenella [1], 5 in the assay with Eimeria tenella [2], 2 in the assay with Eimeria tenella [6] and 1 with Eimeria tenella [3]. In addition, it took 1.25 µg/mL (≈ 2.47 µM) to inhibit growth with Eimeria tenella [4] (MIC).

For the molecule `OC[C@H]1OC(n2ncc3c(SC/C=C/c4ccc(Cl)cc4Cl)ncnc32)[C@H](O)[C@@H]1O` (stereo partly drawn), in the assay with Eimeria tenella [2], the Activity came to 2. Also, the MIC in the assay on Eimeria tenella [4] turned out to be 1.25 µg/mL (≈ 2.66 µM).

Source of the values: ChEMBL document CHEMBL1122376, “Pyrazolo[3,4-d]pyrimidine ribonucleosides as anticoccidials. 3. Synthesis and activity of some nucleosides of 4-[(arylalkenyl)thio]pyrazolo[3,4-d]pyrimidines” (1983).
